Assay outcomes deposited in PubChem BioAssay by several laboratories.
MPTP inh – blocks calcium-induced mitochondrial swelling | isolated mouse mitochondria, Ca2+ swelling absorbance, 30 min | inhibition, % at 10 µM | 1.4% of 360,000 active;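 active means inhibition of 50% or more, scaled per plate between neutral and stimulator controls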
CHOP inhibitor – blocks CHOP induction under ER stress; CHO-K1 CHOP-promoter luciferase, tunicamycin-induced, 15-18 h; inhibition, % at 10 µM; 3.8% of 220,000 active; AID 2732;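 active means compounds that reduced the stress-induced luciferase reporter signal by more than about 70% of percent inhibition, limit read from the data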
NR3A LBD binder – modulates the human NR3A ligand-binding domain; NR3A LBD differential scanning fluorimetry, Tm shift; 0% = protein alone, 100% = glycine-bound protein; Tm shift relative to glycine control, % at 25 µM; 2.5% of 340,000 active; AID 1259313;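 active means melting temperature shift of at least 10% of the positive control shift, at one fixed dose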
TbMetRS inhib – Trypanosoma brucei MetRS inhibition; 0.4% of 360,000 active; AID 624268; purified T. brucei MetRS, ATP depletion, Kinase-Glo luminescence; inhibition, % at 11.9 µM;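 active means inhibition above a per-plate cutoff of the control wells' mean inhibition plus 3 SD, cut at about 5.5% in these data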
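System: purified T. brucei MetRS enzyme / Detection: Kinase-Glo luciferase luminescence reporting remaining unconsumed ATP / Medium: HEPES buffer with MgCl2, KCl, DTT, spermine, BSA, pyrophosphatase / Replication: singlicate, one well per compound / Evaluation: percent inhibition relative to median high and low control wells / Schedule: 2 h aminoacylation at 25 °C after 15 min preincubation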
WT yeast gro inh – growth inhibition of WT yeast, mitochondrial fusion screen; mitochondrial fusion phenotypic screen, WT strain; inhibition, % at 10 µM; 2.1% of 190,000 active; in the data active means inhibition above about 58%; tested in S. cerevisiae
EBV gp42 inh – blocks Epstein-Barr virus glycoprotein 42 binding | 0.42% of 220,000 active | Q1HVG2 | Fluorescence polarization binding assay, mP read-out | AID 1085 | inhibition, % (tested at 21.74 µM); in the data active means inhibition above about 50%
Target sequence (Q1HVG2 whole entry, looked up): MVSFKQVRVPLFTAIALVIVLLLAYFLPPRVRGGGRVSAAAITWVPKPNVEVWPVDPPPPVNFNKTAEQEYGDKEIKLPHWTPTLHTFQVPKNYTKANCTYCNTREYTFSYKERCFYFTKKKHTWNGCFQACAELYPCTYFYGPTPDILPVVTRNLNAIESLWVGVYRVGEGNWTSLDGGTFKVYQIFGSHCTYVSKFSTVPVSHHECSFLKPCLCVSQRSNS
Rh123 counter – Rhodamine 123 counter-screen of mitochondrial pore hits; shares compounds with MPTP inh; isolated mitochondria, membrane potential, Rhodamine 123 fluorescence; inhibition, % at 10 µM; 78% of 5,000 active; AID 624504; in the data active means inhibition above about 22%
MPTP abs DR – dose response confirmation of mitochondrial permeability transition pore inhibitors; IC50, µM; shares compounds with MPTP inh; 58% of 780 active; AID 651561; isolated mitochondria swelling, absorbance; in the data active means IC50 below about 20 µM
MPTP counter DR – active in counter-screen for permeability transition pore inhibitors; isolated mitochondria counterscreen, fluorescence read-out; IC50, µM; 49% of 780 active; shares compounds with MPTP inh; in the data active means IC50 below about 80 µM
Large screens that a line does not name were inactive (follow-up assays come after a bar, where shown). Shown are actives, neighbours in structure and some others; about 6.4% of the full set was active somewhere.

CCN(CC)c1ccc(-c2sc(Nc3ccccc3)n[n+]2-c2ccc(F)cc2)cc1	MPTP inh 61 (no result: CHOP inhibitor, WT yeast gro inh, EBV gp42 inh) | Rh123 counter 102
CCc1ccc(CN(C)C(=O)c2cc(COc3cccc4cnccc34)on2)cc1	MPTP inh 99.4 (no result: CHOP inhibitor, WT yeast gro inh, EBV gp42 inh) | Rh123 counter 102.8
CSc1nnc(-c2cccc(NC(=S)NN)c2)o1	none
COc1ccc(NC(=S)Nc2cccc(C(F)(F)F)c2)c(C)c1	MPTP inh 78 | Rh123 counter 104
CC(=O)N1CCN(c2nc(CC(C)C)c3c(c2C#N)CCC3)CC1	none
CCCCN1CC(N2CCN(C3CCN(C)CC3)CC2)CS1(=O)=O (stereo not drawn)	none (no result: CHOP inhibitor, NR3A LBD binder, WT yeast gro inh, EBV gp42 inh)
COc1ccc(C(c2sc3nc(C)nn3c2O)N2CCC(C(N)=O)CC2)cc1OC (stereo not drawn)	none
CSc1ncccc1C(=O)NNC(=O)c1csc(N2CCOCC2)n1	none (no result: CHOP inhibitor, NR3A LBD binder, WT yeast gro inh, EBV gp42 inh)
CCc1ccc2oc(C(=O)NCc3ccncc3)c(C)c2c1	MPTP inh 69 | Rh123 counter 22
Cc1cc(=O)n2nc(N3CCC(C(=O)NC(C)c4ccccc4)CC3)sc2n1 (stereo not drawn)	none
CC(C)COc1ccc(CNC(=S)Nc2ccccc2)cc1Cl	MPTP inh 74, NR3A LBD binder 15 (no result: CHOP inhibitor, WT yeast gro inh, EBV gp42 inh) | Rh123 counter 86
N#Cc1cccc(NC(=S)Nc2ccccc2)c1	MPTP inh 82 | Rh123 counter 90
CC(C)c1ccc(NC(=O)CCNS(=O)(=O)c2cccc3nonc23)cc1	none
CCOC(=O)c1c(C(C)(C)C)oc2ccc(OCC#N)cc12	none
COc1ccc(NS(=O)(=O)c2ccc(N3CCOCC3)c(N)c2)cc1	MPTP inh 86 (no result: CHOP inhibitor, WT yeast gro inh, EBV gp42 inh) | Rh123 counter 96
Cc1nc2ccc(NS(=O)(=O)c3cccc([N+](=O)[O-])c3)cc2s1	MPTP inh 55 (no result: CHOP inhibitor, WT yeast gro inh, EBV gp42 inh) | Rh123 counter 72
CN(Cc1cnn(C)c1)Cc1nc(COc2ccccc2)no1	none
S=C(c1ccccc1)N(c1ccccc1)c1ccccc1	none
Cc1sc2ncnc(N3CCN(S(=O)(=O)c4ccc(C(C)(C)C)cc4)CC3)c2c1C	MPTP inh 100 (no result: CHOP inhibitor, WT yeast gro inh, EBV gp42 inh) | Rh123 counter 100
CC(C)NCC(O)c1ccc(NS(C)(=O)=O)cc1 (stereo not drawn)	none
CC(C)c1ccc(NC(=O)c2snc3ccc(Cl)cc23)cc1	MPTP inh 74, CHOP inhibitor 79, NR3A LBD binder 10 | Rh123 counter 74
O=[N+]([O-])c1cc(S(=O)(=O)Nc2cccc(C(F)(F)F)c2)ccc1-n1nnc2ccccc21	MPTP inh 92, NR3A LBD binder 19 | Rh123 counter 84
N#CC(c1ccccc1)c1ccc2c(C(F)(F)F)cc(C(F)(F)F)nc2n1 (stereo not drawn)	MPTP inh 93, WT yeast gro inh 74 | Rh123 counter 70
Cc1cc(NC(=O)CSC2=NCCS2)no1	none
Cc1ccc(S(=O)(=O)c2nc(Nc3ccccc3)sc2Cl)cc1	MPTP inh 85, CHOP inhibitor 73, WT yeast gro inh 79 | Rh123 counter 85
CN(Cc1ccc(F)cc1)S(=O)(=O)c1nnc(NC(=O)c2ccccc2Br)s1	MPTP inh 60 (no result: CHOP inhibitor, WT yeast gro inh, EBV gp42 inh) | Rh123 counter 71
O=S(=O)(Nc1cccnc1)c1ccccc1	none
C[C@@H](NC(=O)c1[nH]cnc1C(=O)Nc1ccon1)c1ccccc1	none (no result: CHOP inhibitor, WT yeast gro inh, EBV gp42 inh)
COc1ccc(C2=Nn3c(C)nnc3SC2)cc1	none (no result: CHOP inhibitor, WT yeast gro inh, EBV gp42 inh)
COc1c(Cl)cc(-c2noc(C)c2C(=O)NCc2ccc3c(c2)OCO3)cc1Cl	none
Cc1nnsc1Sc1ccccn1	none
CC(C)NC(=O)N(C)C[C@@H]1Oc2ncc(-c3cccc(C#N)c3)cc2C(=O)N([C@H](C)CO)C[C@@H]1C	none (no result: CHOP inhibitor, NR3A LBD binder, WT yeast gro inh, EBV gp42 inh)
CCOC(=O)c1cc(S(=O)(=O)NCc2ccco2)cn1C	none (no result: CHOP inhibitor, WT yeast gro inh, EBV gp42 inh)
COc1ccc(C(=O)/C=C/c2ccc(O)cc2)c2c1CC(O)C(C)(C)O2 (stereo not drawn)	none (no result: CHOP inhibitor, WT yeast gro inh, EBV gp42 inh)
CCC1=NN(C(=O)c2ccc(Br)cc2)C(O)(c2ccccc2)C1 (stereo not drawn)	MPTP inh 61 | Rh123 counter 75
